Experimental data pooled from the literature.
Lines come from different studies, so protocols differ.
Target: Calcium-dependent protein kinase 1 (CDPK1, Plasmodium falciparum, UniProt P62344)

Compound | assay | conditions | endpoint | result
C=CC(=O)N1CCC(C(=O)NCC(=O)N2CCN(c3nc(-c4cnc(N)nc4C(F)F)nc(N4CCOCC4)n3)CC2)CC1 | binding, competition with immobilised ligand | 1 µM | remaining binding | 81%
O=C(NCC1CCOCC1)c1n[nH]cc1NC(=O)c1c(F)cccc1F | binding, competition with immobilised ligand | 1 µM | remaining binding | 83%
COc1ccnn2ncc(-c3ccnc(N(C)C)n3)c12 | binding | 1 µM | remaining binding | 81%
COc1cnc(Nc2cccc(S(N)(=O)=O)c2)nc1N1CCN(c2ccccc2)CC1 | binding, competition with immobilised ligand | 1 µM | remaining binding | 86%
Cc1ccc(C(=O)Nc2ccc(CN3CCN(C)CC3)c(C(F)(F)F)c2)cc1C#Cc1cnc2cccnn12 | enzyme activity, inhibitor | 23.5 nM | remaining activity | 16%
Cc1nn(C)cc1-c1nc2c(N3CCN(Cc4ccc(Cl)cc4)CC3)c(Cl)cnc2[nH]1 | binding, competition with immobilised ligand | 1 µM | remaining binding | 100%
O=C(Nc1c[nH]nc1C(=O)NC1CCNCC1)c1cc(F)cc(F)c1 | binding, competition with immobilised ligand | 1 µM | remaining binding | 89%
Nc1ncc2c(n1)-c1c([nH]c3ccc(C#CC4CC4)cc13)CCCC2 | binding, competition with immobilised ligand | 1 µM | remaining binding | 79%
C[C@@H]1CCN(c2nccc(-c3cnn4ncccc34)n2)C1 | binding | 1 µM | remaining binding | 85%
CNC(=O)[C@@H]1CC[C@@H](n2c(-c3ccc4cnccc4c3)nc3ccc(C(=O)NCc4cccc(C(N)=O)c4)cc32)C1 | binding, competition with immobilised ligand | 1 µM | remaining binding | 99%
FC(F)(F)Oc1cccc(-c2cnc3ccc(-c4ccncc4)nn23)c1 | binding, competition with immobilised ligand | 5 µM | remaining binding | 4.5%
CCN1CCN(Cc2ccc(C(=O)Nc3ccc(C)c(Oc4ccc5c(c4)CC(=O)N5)c3)cc2C(F)(F)F)CC1 | binding, competition with immobilised ligand | 1 µM | remaining binding | 68%
N[C@@H]1CCN(c2nccc(-c3cnn4ncccc34)n2)C1 | binding | 1 µM | remaining binding | 91%
c1cncc(-c2cccc(Nc3nccc(NC4CCCCC4)n3)c2)c1 | binding, competition with immobilised ligand | 10 µM | remaining binding | 24%
Nc1ncnc2occ(-c3ccc(NC(=O)Nc4cc(C(F)(F)F)ccc4F)cc3)c12 | cell-free assay, inhibitor | 20 µM | remaining signal | 1.2%
